ChEMBL document CHEMBL4765349, “Design, synthesis and biological evaluation of novel N-sulfonylamidine-based derivatives as c-Met inhibitors via Cu-catalyzed three-component reaction” (Eur J Med Chem, 2020)

Experiments:
[1] = system: HT-29; assay: cells; details: Homo sapiens, HT-29, 72 h
[2] = system: MKN-45; assay: Cytotoxicity against human MKN-45 cells assessed as inhibition of cell proliferation measured after 72 hrs by MTT assay; assay type: functional, cell-based; details: MKN-45, 72 h
[3] = system: A549; assay: cells; details: Homo sapiens, A549, 72 h
[4] = system: MDA-MB-231; assay: Cytotoxicity against human MDA-MB-231 cells assessed as inhibition of cell proliferation measured after 72 hrs by MTT assay; assay type: functional, cell-based; details: MDA-MB-231, 72 h
[5] = system: A549; assay: Induction of apoptosis in human A549 cells assessed as late apoptosis at 1 uM measured after 12 hrs by Annexin V-FITC/ Propidium iodide stain based flow cytometry assay relative to control; assay type: functional
Outline: (§1)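 Cells double-stained with FITC-annexin V and propidium iodide, then flow cytometry gave the percentages of early and late apoptotic cells.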

[6] = system: A549; assay: Induction of apoptosis in human A549 cells assessed as early apoptosis at 1 uM measured after 12 hrs by Annexin V-FITC/ Propidium iodide stain based flow cytometry assay relative to control; assay type: functional
Outline: as §1

Row | Compound | IC50 [1] [µM] | IC50 [2] [µM] | IC50 [3] [µM] | IC50 [4] [µM] | Activity [5] [%] | Activity [6] [%]
1 | COc1cc2nccc(Oc3ccc(N/C(CC4CCCCC4)=N\S(=O)(=O)Cc4ccc(F)cc4)cc3F)c2cc1OC | 10.3 | 15.2 | 9.43 | 19.7 | – | –
2 | COCC/C(=N\S(=O)(=O)Cc1ccccc1)Nc1ccc(Oc2ccnc3cc(OC)c(OC)cc23)c(F)c1 | 3.52 | 4.05 | 3.14 | 6.64 | – | –
3 | COCC/C(=N\S(=O)(=O)Cc1ccc(Cl)cc1)Nc1ccc(Oc2ccnc3cc(OCCCN4CCN(C)CC4)c(OC)cc23)c(F)c1 | 0.36 | 0.61 | 0.32 | 1.24 | – | –
4 | COCC/C(=N\S(=O)(=O)Cc1ccc(Cl)cc1)Nc1ccc(Oc2ccnc3cc(OCCCN4CCC(C)CC4)c(OC)cc23)c(F)c1 | 0.55 | 0.76 | 0.38 | 1.56 | – | –
5 | CCCCC/C(=N\S(=O)(=O)Cc1ccc(F)cc1)Nc1ccc(Oc2ccnc3cc(OC)c(OC)cc23)c(F)c1 | 5.18 | 5.54 | 4.6 | 9.04 | – | –
6 | COCC/C(=N\S(=O)(=O)Cc1ccccc1C)Nc1ccc(Oc2ccnc3cc(OC)c(OC)cc23)c(F)c1 | 4.85 | 5.16 | 4.15 | 8.19 | – | –
7 | COc1cc2nccc(Oc3ccc(N/C(Cc4cccnc4)=N\S(=O)(=O)Cc4ccc(F)cc4)cc3F)c2cc1OC | 15.5 | 18.6 | 13.2 | 22.3 | – | –
8 | COCC/C(=N\S(=O)(=O)Cc1ccc(Cl)c(Cl)c1)Nc1ccc(Oc2ccnc3cc(OCCCN4CCN(C)CC4)c(OC)cc23)c(F)c1 | 0.74 | 0.82 | 0.61 | 1.35 | – | –
9 | CCCCOc1cc2nccc(Oc3ccc(N/C(CCOC)=N/S(=O)(=O)Cc4ccc(Cl)c(Cl)c4)cc3F)c2cc1OC | 4.05 | 4.36 | 3.53 | 7.19 | – | –
10 | COCC/C(=N\S(=O)(=O)Cc1ccc(Cl)c(Cl)c1)Nc1ccc(Oc2ccnc3cc(OC)c(OC)cc23)c(F)c1 | 0.88 | 1.16 | 0.71 | 3.32 | – | –
11 | COCC/C(=N\S(=O)(=O)Cc1ccc(Cl)c(Cl)c1)Nc1ccc(Oc2ccnc3cc(OCCCN4CCOCC4)c(OC)cc23)c(F)c1 | 0.59 | 0.72 | 0.47 | 1.04 | – | –
12 | COCC/C(=N\S(=O)(=O)Cc1cccc(C)c1)Nc1ccc(Oc2ccnc3cc(OC)c(OC)cc23)c(F)c1 | 8.02 | 9.15 | 7.54 | 13.1 | – | –
13 | COCC/C(=N\S(=O)(=O)Cc1ccc(C)cc1)Nc1ccc(Oc2ccnc3cc(OC)c(OC)cc23)c(F)c1 | 8.74 | 9.75 | 8.02 | 13.7 | – | –
14 | COCC/C(=N\S(=O)(=O)Cc1ccc(Cl)cc1)Nc1ccc(Oc2ccnc3cc(OC)c(OC)cc23)c(F)c1 | 0.91 | 1.05 | 0.62 | 2.32 | – | –
15 | COc1cc2nccc(Oc3ccc(N/C(C)=N/S(=O)(=O)Cc4ccc(F)cc4)cc3F)c2cc1OC | 4.12 | 4.55 | 3.76 | 7.65 | – | –
16 | COCC/C(=N\S(=O)(=O)Cc1ccc(C(F)(F)F)cc1)Nc1ccc(Oc2ccnc3cc(OC)c(OC)cc23)c(F)c1 | 13.2 | 15.3 | 11.3 | 20.4 | – | –
17 | COCC/C(=N\S(=O)(=O)Cc1cccc(F)c1)Nc1ccc(Oc2ccnc3cc(OC)c(OC)cc23)c(F)c1 | 2.47 | 3.52 | 2.14 | 5.34 | – | –
18 | CCCCC/C(=N\S(=O)(=O)Cc1ccccc1)Nc1ccc(Oc2ncnc3cc(OC)c(OC)cc23)c(F)c1 | 30.5 | – | 27.1 | – | – | –
19 | CCCCC/C(=N\S(=O)(=O)Cc1ccccc1)Nc1ccc(Oc2ncnc3ccsc23)c(F)c1 | 18.6 | 21.9 | 17.3 | 25.6 | – | –
20 | COc1cc2nccc(Oc3ccc(N/C(Cc4ccsc4)=N\S(=O)(=O)Cc4ccccc4)cc3F)c2cc1OC | 16.5 | – | 14.3 | 23.8 | – | –

Row | Compound | IC50 [1] [µM] | IC50 [2] [µM] | IC50 [3] [µM] | IC50 [4] [µM] | Activity [5] [%] | Activity [6] [%]
21 | CCCCC/C(=N\S(=O)(=O)Cc1ccccc1)Nc1ccc(Oc2ccnc3cc(OC)c(OC)cc23)c(F)c1 | 8.26 | 9.28 | 7.55 | 12.8 | – | –
22 | COc1cc2c(Oc3ccc(NC(=O)C4(C(=O)Nc5ccc(F)cc5)CC4)cc3F)ccnc2cc1OCCCN1CCOCC1 [FORETINIB] | – | – | – | – | 22.9 | 11.25
23 | COCC/C(=N\S(=O)(=O)Cc1ccc(Cl)cc1)Nc1ccc(Oc2ccnc3cc(OCCCN4CCCCC4)c(OC)cc23)c(F)c1 | 0.41 | 0.65 | 0.35 | 1.12 | – | –
24 | COc1cc2nccc(Oc3ccc(N/C(Cc4ccccc4)=N\S(=O)(=O)Cc4ccccc4)cc3F)c2cc1OC | 32.6 | 26.3 | 28.4 | – | – | –
25 | COc1cc2nccc(Oc3ccc(N/C(Cc4ccsc4)=N\S(=O)(=O)Cc4ccc(F)cc4)cc3F)c2cc1OC | 11.2 | 11.9 | 10.1 | 19.5 | – | –
26 | CCCCC/C(=N\S(=O)(=O)Cc1ccc(F)cc1)Nc1ccc(Oc2ncnc3ccsc23)c(F)c1 | 11.2 | 12.5 | 10.3 | 16.8 | – | –
27 | CCCCOc1cc2nccc(Oc3ccc(N/C(CCOC)=N/S(=O)(=O)Cc4ccc(Cl)cc4)cc3F)c2cc1OC | 2.85 | 3.05 | 2.56 | 5.46 | – | –
28 | COc1cc2nccc(Oc3ccc(N/C(C)=N/S(=O)(=O)Cc4ccccc4)cc3F)c2cc1OC | 5.85 | 5.99 | 5.16 | 9.29 | – | –
29 | COCC/C(=N\S(=O)(=O)Cc1ccccc1F)Nc1ccc(Oc2ccnc3cc(OC)c(OC)cc23)c(F)c1 | 3.16 | 3.26 | 2.85 | 5.67 | – | –
30 | CCCCC/C(=N\S(=O)(=O)Cc1ccc(F)cc1)Nc1ccc(Oc2ccnc3ccsc23)c(F)c1 | 7.06 | 9.17 | 6.23 | 14.6 | – | –
31 | COc1cc2nccc(Oc3ccc(N/C(Cc4cccnc4)=N\S(=O)(=O)Cc4ccccc4)cc3F)c2cc1OC | 20.6 | 22.9 | 18.1 | 28.3 | – | –
32 | COc1cc2nccc(Oc3ccc(N/C(CC4CCCCC4)=N\S(=O)(=O)Cc4ccccc4)cc3F)c2cc1OC | 14.5 | 16.3 | 12.2 | 20.4 | – | –
33 | CCCCC/C(=N\S(=O)(=O)Cc1ccc(F)cc1)Nc1ccc(Oc2ncnc3cc(OC)c(OC)cc23)c(F)c1 | 22.1 | 23.4 | 18.6 | 31.8 | – | –
34 | COCC/C(=N\S(=O)(=O)Cc1ccc(Cl)c(Cl)c1)Nc1ccc(Oc2ccnc3cc(OCCCN4CCC(C)CC4)c(OC)cc23)c(F)c1 | 0.88 | 1.15 | 0.72 | 1.98 | – | –
35 | COCC/C(=N\S(=O)(=O)Cc1ccc(Cl)c(Cl)c1)Nc1ccc(Oc2ccnc3cc(OCCCN4CCCCC4)c(OC)cc23)c(F)c1 | 0.78 | 0.88 | 0.67 | 0.93 | – | –
36 | COCC/C(=N\S(=O)(=O)Cc1ccc(Br)cc1)Nc1ccc(Oc2ccnc3cc(OC)c(OC)cc23)c(F)c1 | 8.03 | 11.3 | 7.14 | 12.1 | – | –
37 | COCC/C(=N\S(=O)(=O)Cc1ccc(F)cc1)Nc1ccc(Oc2ccnc3cc(OC)c(OC)cc23)c(F)c1 | 1.68 | 2.15 | 1.42 | 4.24 | – | –
38 | COc1cc2nccc(Oc3ccc(N/C(Cc4ccccc4)=N\S(=O)(=O)Cc4ccc(F)cc4)cc3F)c2cc1OC | 23.7 | – | 20.4 | 32.5 | – | –
39 | CCCCC/C(=N\S(=O)(=O)Cc1ccccc1)Nc1ccc(Oc2ccnc3ccsc23)c(F)c1 | 9.63 | 11.5 | 8.68 | 15.3 | – | –
